# Source: PubChem BioAssay (several laboratories)
# Efflux pump mplx – inhibitors of Candida antifungal efflux pumps expressed in yeast; S. cerevisiae Candida pump triplex, Nile Red efflux; inhibition, % at 10 µM; 0.44% of 330,000 active;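 active = plate passing quality check with inhibition over a set limit, or well fluorescence over plate mean plus 4 SD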;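 note: Nile Red retained in pooled yeast measured as flow cytometry median fluorescence; 0% = buffer negative control and 100% = Enniatin B positive control; higher means more Nile Red kept so more efflux inhibition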
# CSC inhib – blocks cancer stem cells | cancer stem cell-like cells viability, luminescence | inhibition, % at 7.5 µM | 1.1% of 300,000 active; in the data active = inhibition above about 75%; inconclusive = no clear call, values can overlap the other calls; tested in HMLE shEcad cells
# Beta apoptosis – blocks beta cell apoptosis. INS-1E cytokine-induced death, ATP luminescence, 48 h; percent of positive-control rescue, neutral wells zero. 0.8% of 300,000 active. protection from apoptosis, % (no concentration beside the values);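 active = Every replicate reaches about 75%, or at least half do and their mean reaches it too, limit read from the data; inconclusive = At least half of replicates reach the limit but their mean does not; inactive = Under half of replicates reach the limit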;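 note: 0% = cytokine-treated negative control wells and 100% = positive control rescue; higher means more ATP so stronger rescue from cytokine killing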
# WT yeast gro inh – growth inhibition of WT yeast, mitochondrial fusion screen; mitochondrial fusion phenotypic screen, WT strain; inhibition, % at 10 µM; 2.1% of 190,000 active; AID 1362; in the data active = inhibition above about 58%; tested in S. cerevisiae
# T cruzi inh – blocks replication of Trypanosoma cruzi. T. cruzi beta-gal in NIH3T3, luminescence, 90 h. 1.4% of 300,000 active. inhibition, % (no concentration beside the values). AID 1885;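 active = mean inhibition across valid replicates above about 55%, limit read from the data; inconclusive = mean below that limit but half or more replicates reach it; inactive = mean below it, under half of replicates reach it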;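 note: signal also drops with host cell toxicity which is not excluded here; 0% = plate median of DMSO wells and 100% = zero luminescence signal; higher percent means less beta-gal luminescence so fewer parasites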
#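 compound dosing = single 50 nL compound addition per well in DMSO | material = NIH/3T3 host cells with β-galactosidase reporter T. cruzi | input = 5,000 host fibroblasts per well | timing = ≥90 h infection period, 3 h prior cell attachment | read-out basis = percent inhibition of parasite-derived β-gal signal | detection = GalScreen β-gal luminescence, detergent lysis, 60 min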
# Mot1-301 SUMO – SUMOylation pathway inhibition by Mot1-301 growth rescue | S. cerevisiae Mot1-301 growth rescue, ATP luminescence, 38.5C; percent above DMSO median, 100 means doubled | growth rescue, % at 18.8 µM | 1% of 320,000 active | AID 2716;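 active = every valid replicate shows activation above 250% relative to neutral control wells; inactive = the rest, any valid replicate at or below 250%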;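 note: OY570 slx delta 5 strain wells were the positive control but not used for scaling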
# * marks the source's active call; other numbers are inactive results; u = inconclusive; x = no result shown. An excerpt weighted towards active compounds, which were near 4.8% of everything screened.
SMILES,Efflux pump mplx,CSC inhib,Beta apoptosis,WT yeast gro inh,T cruzi inh,Mot1-301 SUMO
Cc1ccc(C2C3C(=O)N(c4ccc(C)cc4)C(=O)C3N3CCCN23)cc1 (configuration not stated),0,2,0,x,-6,38
CCOC(=O)c1c(N)n(-c2ccc(N)cc2)c2nc3ccccc3nc12,0,1,3,-8,-3,5
COc1ccc(C(CNc2ccc(S(=O)(=O)N3CCCC3)cc2[N+](=O)[O-])N2CCCC2)cc1 (configuration not stated),0,x,x,-11,59*,-5
Cc1csc2c(N3CCN(C(=O)NC(C)(C)C)CC3)ncnc12,0,-1,3,x,-9,-11
Cc1cccc(C(=O)Nc2ccc(C(=O)/C=C/c3cccnc3)cc2)c1,0,52,101*,10,35,9
Cc1ccc(S(=O)(=O)/N=C2/C=C(Sc3ncn[nH]3)C(=O)c3ccccc32)cc1,0,107*,98*,45,x,-33
CC(=O)c1c(C)oc2ccc(N(C(C)=O)S(=O)(=O)c3cccc4cccnc34)cc12,0,4,104*,x,15,297
COc1ccc(OC)c(C(=O)c2ccc(C(=O)Nc3ccc(NC(C)=O)cc3)cc2)c1,0,14,-2,x,9,7
CC(C)(C)OC(=O)N1CCN(C(=O)c2[nH]cnc2C(=O)Nc2cccc(Cl)c2)CC1,0,-17,-2,x,x,-15
NCCOc1ccc(C2CCCCC2)cc1,0,2,3,16,-22,13
c1cn2cc(-c3ccc4c(c3)OCO4)nc2s1,0,x,1,79*,-6,-3
CCOC(=O)c1c(C)[nH]c(C)c1C(=O)COC(=O)c1ccc([N+](=O)[O-])s1,0,4,4,x,x,-11
Cc1cc(C)cc(NC(=S)N(Cc2ccc(Br)cc2)Cc2ccc(C(=O)O)cc2)c1,0,12,-2,79*,2,-8
Cc1cccc(Nc2sc(C(=O)c3cc4cc(Cl)ccc4o3)c(N)c2C#N)c1,0,-11,6,x,1,0
O/N=C/c1cc(Cl)ccc1OCc1cccc2ccccc12,0,2,2,97*,18,-36
Cn1nnnc1SCCNCc1cccc2ccccc12,0,-8,1,9,70*,-23
Cc1ccc(CS(=O)(=O)c2ncc(Cl)c(C(=O)Nc3ccc(OC(F)F)cc3)n2)cc1,0,105*,41,x,-22,166
O=S(=O)(c1ccccc1)c1ccc(N2CCCCCC2)cc1,0,10,2,x,24,0
CCCCCC1CC(CC(=O)NC(=S)Nc2ccccc2Cl)C(=O)O1 (configuration not stated),0,-2,x,61*,-13,6
CNC(=S)N(CCc1c(C)[nH]c2ccc(C)cc12)Cc1cccs1,0,-2,-1,65*,15,-25
CCOC(=O)c1cnc(-n2nc(C)cc2C)nc1Nc1ccc(N(C)C)cc1,0,20,109*,14,63*,5
Cc1cc(C)cc(OCC(=O)N/N=C\c2cn(C)nc2C)c1,0,x,-4,-3,3,-12
CCCC(C)NC(=O)CN1C(=O)c2cccc3cccc1c23 (configuration not stated),0,7,5,x,-12,345
O=C1[C@H]2[C@@H](c3ccc(F)cc3)N3C(=O)N(c4cccc(F)c4)C(=O)[C@@]3(Cc3ccc(Cl)cc3)[C@H]2C(=O)N1C1CCCCC1,0,5,22,x,30,78
Cc1c(C(=O)NCCS(=O)(=O)N2CCN(c3ccccc3F)CC2)cccc1[N+](=O)[O-],0,24,-3,x,14,-2
SMILES,Efflux pump mplx,CSC inhib,Beta apoptosis,WT yeast gro inh,T cruzi inh,Mot1-301 SUMO
COc1ccc(/C=C/C2=CCN(Cc3ccc(OC)cc3)CC2)cc1,0,4,63,11,58*,12
CCCS(=O)(=O)N1CCN(CC2CC3C=CC2C3)CC1 (configuration not stated),0,14,x,1,x,-1
Oc1ccc(N2CCN(Cc3ccc(OCCCN4CCCCC4)cc3)CC2)cc1,0,-8,1,-13,69*,-9
O=C(Cc1ccccc1)Nc1ccc(NC(=O)c2ccc(Br)cc2)cc1,0,-10,-4,x,-2,-7
CC1CN(C(=O)/C=C/c2ccccc2Cl)CC(C)O1 (configuration not stated),0,-8,0,x,-16,-9
Cc1noc(C)c1NC(=O)Nc1cccc2c1O[C@H](CN(C)C(=O)NC1CCCCC1)[C@@H](C)CN([C@H](C)CO)C2=O,0,x,1,x,x,-18
Cc1ccc(S(=O)(=O)N2CCN(C(=O)C(Cc3ccccc3)NC(=O)c3ccccc3)CC2)cc1 (configuration not stated),0,x,0,x,x,-1
O=C(CC(Nc1ccc(F)cc1)c1ccccc1)c1ccccc1 (configuration not stated),0,x,-12,78*,2,-17
Cc1ccc(N(C(=O)c2nsc(Cl)c2Cl)C(C(=O)NC2CCCC2)c2ccc(O)cc2)cc1C (configuration not stated),0,-9,12,6,48,23
COc1ccc(NC(C)(C)c2nnnn2-c2c(C)cccc2C)cc1,0,3,9,x,-4,-2
C#CCOCCOCCOCCNc1nc(N2CCN(C(=O)Cn3cc(CCCN=C(N)N)nn3)CC2)nc(N2CCN(C(=O)[C@H]([C@@H](C)CC)n3cc(CCCCN)nn3)CC2)n1,0,-6,0,x,x,7
C=CCc1ccc(OCCOc2cccc3ccc(C)nc23)c(OC)c1,0,1,-5,24,29,9
O=C(CN1C(=O)CCSc2ccccc21)Nc1ccccc1,0,-5,0,2,-14,70
CC(C)c1ccc(CNC(=O)C(=O)NCC2CCCO2)cc1 (configuration not stated),0,3,2,-13,2,-2
Oc1ccc(N=Nc2ccccc2)o1,0,41,-44,x,-6,313*
C=CCN1C(=O)c2ccc(C(=O)OCC(=O)N(C)C3CCCCC3)cc2C1=O,0,-6,-12,-16,-4,3
O=C(CC(SCc1ccco1)c1ccc(O)cc1)c1cccs1 (configuration not stated),0,44,-14,-2,-14,600*
COc1ccc2c(-c3ccccc3)cc(=S)[nH]c2c1,1,4,6,x,4,90
CCCn1c(N)c(NCCN2CCOCC2)c(=O)[nH]c1=O,0,-16,x,4,-9,-4
O=C(NNC(=O)c1cccnc1SCc1cccc([N+](=O)[O-])c1)c1ccc(F)cc1,0,-11,u,-7,-8,-10
CN(C)c1ccc(Nc2ncnc3ccc(Br)cc23)cc1,0,10,-5,x,-1,20
COc1ccc(OC)c(-c2cc(C(=O)Nc3cccc(Cl)c3)no2)c1,0,-9,3,30,55*,0
